From ChEMBL document CHEMBL1125774, “3-Methyl-2H-1-benzopyran potassium channel activators” (J Med Chem, 1991) come the findings set out here.

SMILES strings stand for the structures.

Assay type in all cases: functional
The species named for test [1] is Oryctolagus cuniculus. As to the kind of experiment: Compound measured for hyperpolarization of smooth muscle cells of the rabbit main pulmonary artery at concentration 100 uM. The method in brief:
(§1)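 Rabbit main pulmonary artery strips; intracellular glass microelectrode recording of smooth muscle membrane potential after 60 min equilibration. Baseline taken as potential reached with 1 µM noradrenaline. Bath medium exchanged for solutions of increasing compound concentration. At least four cells measured per concentration. Value is hyperpolarization (ΔmV) at the stated concentration, averaged over two preparations.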

The species named for test [2] is Sus scrofa. The test can be described thus: Relaxing effect determined by measuring inhibition of acetylcholine-induced contractions in pig coronary arteries. The method in brief:
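Pig coronary artery rings from slaughterhouse hearts, resting tension 2 g, isometric force recording. Control acetylcholine contraction repeated every 45 min for three or four cycles, with the last cycle as predrug value. Rising compound concentrations added 30 min before agonist; a solvent ring served as time control.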

For test [3], the species on record is Oryctolagus cuniculus. As to the kind of experiment: Compound measured for hyperpolarization of smooth muscle cells of the rabbit main pulmonary artery at concentration 1 uM. The method in brief: as §1
The species named for test [4] is Oryctolagus cuniculus. As to the kind of experiment: Compound measured for hyperpolarization of smooth muscle cells of the rabbit main pulmonary artery at concentration 0.1 uM. The method in brief:
as §1

Test [5] is filed under the species Oryctolagus cuniculus. The test can be described thus: Relaxing effect by measuring inhibition of noradrenaline-induced contractions in rabbit main pulmonary arteries. In outline:
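Rabbit pulmonary artery rings 5 mm wide, resting tension 2 g, equilibrated 60–90 min, isometric force recording. Rings contracted with 0.7-1 µM noradrenaline (about 80% of maximal response). Once force was stable, compound added cumulatively in 0.5 log increments. IC50 (50% inhibition) determined graphically for each experiment and reported as geometric mean with 95% confidence limits.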

The species entered for test [6] is Oryctolagus cuniculus. The test can be described thus: Drug concentration required to induce half maximal hyperpolarization in rabbit main pulmonary arteries. The method in brief: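 Rabbit main pulmonary artery strips, 60 min equilibration, predepolarized with 1 µM noradrenaline. Membrane potential recorded intracellularly with glass microelectrodes in at least four cells per concentration while compound concentration was raised by bath exchange. EC50 is the concentration giving half-maximal hyperpolarization, taken from concentration/response curves.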

The species named for test [7] is Oryctolagus cuniculus. The test can be described thus: Compound measured for hyperpolarization of smooth muscle cells of the rabbit main pulmonary artery at concentration 10 uM. In outline:
as §1

Test [8] is filed under the species Oryctolagus cuniculus. The test can be described thus: Compound measured for hyperpolarization of smooth muscle cells of the rabbit main pulmonary artery at concentration 4 uM. As to conditions: in the assay text read “10 uM” for “4 uM”. The method in brief:
as §1

The species named for test [9] is Oryctolagus cuniculus. As to the kind of experiment: Compound measured for hyperpolarization of smooth muscle cells of the rabbit main pulmonary artery at concentration 3 uM. The method in brief:
as §1

Take `CC1(C)Oc2ccc(C#N)cc2[C@@H](n2ccccc2=O)[C@]1(C)O`: the “Delta mV” value in test [1] came to 19. Besides, in test [2], the IC50 (commonly the concentration that inhibits the measured activity by half) is above 100000 nM.

For the molecule `C[C@H]1[C@H](n2ccccc2=O)c2cc(C#N)ccc2OC1(C)C`, the “Delta mV” value in test [3] is recorded as 10. In addition, the concentration for half-maximal inhibition (IC50) in test [2] was above 100000 nM.

For `CC1(C)Oc2ccc(C#N)cc2[C@@H](Oc2ccc(=O)[nH]n2)[C@]1(C)O`, the “Delta mV” value in test [4] was found to be 29. Further, the IC50 in test [5] stood at 2 nM; in test [2], 6 nM. Also, the EC50 (usually the concentration at which the effect is half-maximal) in test [6] was 3 nM.

For `CC1(C)Oc2ccc(C#N)cc2[C@H](Oc2ccc(=O)[nH]n2)[C@@]1(C)O`, in test [1], the “Delta mV” value was determined as 20.

Turning to `CC1(C)Oc2ccc(C#N)cc2[C@@H](Oc2ccc(=O)[nH]n2)[C@@]1(O)Cc1ccccc1`, in test [1], the “Delta mV” value is 6. The same molecule showed an IC50 in test [2] above 100000 nM.

As to `CC1(C)Oc2ccc(C#N)cc2[C@@H](On2ccccc2=O)[C@]1(C)O`, the “Delta mV” value in test [1] was determined as 21. The IC50 in test [2] was above 100000 nM.

As to `CC1(C)Oc2ccc(C#N)cc2[C@@H](Oc2ccccn2)[C@]1(C)O`, the “Delta mV” value in test [1] is given as 25. Besides, the IC50 in test [2] was 6000 nM.

For the molecule `CC1(C)Oc2ccc(C#N)cc2[C@]2(n3ccccc3=O)O[C@]12C`, in test [1], the “Delta mV” value is 10. In test [2], this molecule showed an IC50 above 100000 nM.

For `CC1(C)Oc2ccc([N+](=O)[O-])cc2[C@@H](n2ccccc2=O)[C@]1(C)O`, the “Delta mV” value in [7] was determined as 22. In test [2], this molecule displayed an IC50 of 20000 nM.

Take `CC1(C)Oc2ccc(C#N)cc2[C@@H](Oc2ccnc(O)c2)[C@]1(C)O`: the “Delta mV” value in [4] is reported as 35. Further, the IC50 in [2] was 4 nM.

As to `CC1(C)Oc2ccc(C#N)cc2[C@@H](Nn2ccccc2=O)[C@]1(C)O`, the “Delta mV” value in test [1] was 12. In addition, the 50% inhibitory concentration (IC50) in [2] was above 100000 nM.

With `CC1(C)Oc2ccc(C#N)cc2[C@@H](n2nc(N)ccc2=O)[C@]1(C)O`, the “Delta mV” value in [1] was determined as 13. The molecule also gave a concentration for half-maximal inhibition (IC50) in test [2] of 40000 nM.

Regarding `C[C@]1(O)[C@H](n2ccccc2=O)c2cc(C#N)ccc2OC12CCCCC2`, in [1], the “Delta mV” value is on record as 3. Besides, the half-inhibitory concentration (IC50) in [2] was determined as 20000 nM.

With `CC1(C)Oc2ccc(C#N)cc2[C@@H](N2CCCC2=O)[C@]1(C)O`, the IC50 in test [2] came out at 4000 nM. Further, the “Delta mV” value in test [8] was determined as 23.

Consider `CCOC[C@]1(O)[C@H](Oc2ccc(=O)[nH]n2)c2cc(C#N)ccc2OC1(C)C`, for which, in test [1], the “Delta mV” value is 12. Moreover, the half-inhibitory concentration (IC50) in test [2] came out at 50000 nM.

Regarding `CCn1nc(O[C@@H]2c3cc(C#N)ccc3OC(C)(C)[C@@]2(C)O)ccc1=O`, the “Delta mV” value in test [4] came out at 22. Also, half-maximal inhibition in [2] (IC50) required 7 nM.

In test [2], `CC1(C)Oc2ccc(C#N)cc2[C@@H](Oc2ccc(=O)[nH]n2)[C@@]1(O)CO` registered an IC50 of 700 nM. Also, in test [9], the “Delta mV” value worked out at 32.

With `CC1(C)Oc2ccc(C#N)cc2[C@@H](OC2=CC(=O)CC2)[C@]1(C)O`, the “Delta mV” value in test [3] came to 25. Further, inhibition in test [2] was half-maximal at 20 nM (IC50).

Turning to `CC1(C)Oc2ccc([N+](=O)[O-])cc2[C@@H](Oc2ccc(=O)[nH]n2)[C@]1(C)O`, in test [4], the “Delta mV” value is given as 24. In test [2], this molecule had an IC50 of 20 nM.

Consider `CC1(C)Oc2ccc(C#N)cc2[C@@H](n2ccccc2=O)[C@@H]1O`, for which, in test [5], half-maximal inhibition (IC50) required 174 nM. In test [6], this molecule registered a half-maximal effective concentration (EC50) of 105 nM. In [3], the “Delta mV” value is 34.

Regarding `Cn1nc(O[C@@H]2c3cc(C#N)ccc3OC(C)(C)[C@@]2(C)O)ccc1=O`, the “Delta mV” value in test [4] is given as 24. Moreover, in test [2], the IC50 turned out to be 30 nM.

Turning to `CC1(C)Oc2ccc(C#N)cc2[C@@H](Oc2ccc(=O)[nH]n2)[C@@]1(O)COCc1ccccc1`, the “Delta mV” value in test [1] is 16. Further, the IC50 in [2] is above 100000 nM.

In the case of `C[C@]1(O)[C@H](Oc2ccc(=O)[nH]n2)c2cc(C#N)ccc2OC12CCCCC2`, the “Delta mV” value in test [1] is 26. The IC50 in [2] came out at 80000 nM.

For the molecule `Cn1nc(N[C@@H]2c3cc(C#N)ccc3OC(C)(C)[C@@]2(C)O)ccc1=O`, the “Delta mV” value in [4] was 34. Inhibition in test [2] was half-maximal at 20 nM (IC50).

In the case of `CC1=C(n2ccccc2=O)c2cc(C#N)ccc2OC1(C)C`, in [1], the “Delta mV” value was determined as 29. In [2], inhibition was half-maximal at 5000 nM (IC50).

For `Cn1nc(O[C@@H]2c3cc(C#N)ccc3OC(C)(C)[C@H]2O)ccc1=O`, the “Delta mV” value in test [4] came to 29. For the same molecule, the IC50 amounted to 26 nM in test [5] and 50 nM in test [2]. This molecule gave an EC50 in test [6] of 11 nM.

Take `CC1=C(N2CCCC2=O)c2cc(C#N)ccc2OC1(C)C`: in [1], the “Delta mV” value amounted to 29. Besides, the IC50 in test [2] is above 100000 nM.

As to `CC1(C)C=C(n2ccccc2=O)c2cc(C#N)ccc2O1` [BIMAKALIM], in test [4], the “Delta mV” value is reported as 23. Besides, the IC50 in test [5] worked out at 57 nM; in test [2] it was 50 nM. This molecule also came in with an EC50 in test [6] of 27 nM.

With `CC1(C)Oc2ccc(C#N)cc2C(N2CCCC2=O)C1O` (stereo unspecified) [CROMAKALIM], the IC50 in [5] came out at 420 nM; in [2], 700 nM. Also, the EC50 in test [6] was 263 nM. Besides, in test [9], the “Delta mV” value stood at 28.
